The source of these data is ChEMBL document CHEMBL1125367 (J Med Chem, 1992).

The structures appear in SMILES notation.

Assay [1] concerns the target D(1A) dopamine receptor (Rattus norvegicus) (UniProt P18901). Description: Selectivity index of D1 receptor to that of D2 receptor was determined. The procedure, abridged:
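Index equals IC50 at D-1 ([3H]SCH 23390 binding) divided by IC50 at D-2 ([3H]spiperone binding), both measured in rat striatal membrane competition assays.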

For assay [2] the target is unchanged. Description: Percent stimulation of adenylate cyclase activity at dopamine receptor D1 of Rat Striatum at 1 uM. It counts as functional. As to conditions: values are per cent of control.
Assay [3] deals with T1, D(1A) dopamine receptor (Rattus norvegicus, UniProt P18901). Nature of the assay: (§1) Inhibitory activity against [3H]-SCH- 23390 in Rat Striatal membrane. Type of assay: cell membranes.
T1 sequence (P18901 whole entry): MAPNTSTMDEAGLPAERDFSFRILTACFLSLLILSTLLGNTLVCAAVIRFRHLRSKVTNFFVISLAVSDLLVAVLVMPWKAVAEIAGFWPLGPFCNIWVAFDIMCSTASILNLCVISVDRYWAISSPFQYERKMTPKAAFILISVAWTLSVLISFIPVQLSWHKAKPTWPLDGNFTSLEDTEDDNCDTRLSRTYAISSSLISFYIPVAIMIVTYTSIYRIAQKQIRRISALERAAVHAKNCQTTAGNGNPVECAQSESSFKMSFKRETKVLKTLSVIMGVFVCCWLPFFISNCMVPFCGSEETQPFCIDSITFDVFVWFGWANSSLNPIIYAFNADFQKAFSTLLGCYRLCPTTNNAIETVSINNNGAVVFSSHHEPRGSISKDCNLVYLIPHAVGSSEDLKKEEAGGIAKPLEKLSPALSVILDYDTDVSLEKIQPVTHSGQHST
Assay [4] concerns the target D(1A) dopamine receptor (Rattus norvegicus) (UniProt P18901). Description: The percentage stimulation of adenylate cyclase activity of compound was measured on dopamine receptor D1 of Rat Striatum at 0.1 uM. It counts as functional.
For assay [5] the target is unchanged. Nature of the assay: The percentage stimulation of adenylate cyclase activity of compound was measured on dopamine receptor D1 of Rat Striatum at 10 uM. As to conditions: values are per cent of control. Type of assay: functional.
The target of assay [6] is D(2) dopamine receptor (Rattus norvegicus) (UniProt P61169). Nature of the assay: The percentage inhibition of adenylate cyclase activity of compound was measured on dopamine receptor D2 of Rat Striatum at 0.01 micro M. The note with it: values are per cent of control. The procedure, abridged:
(§2)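 D-2 inhibition of basal adenylate cyclase in rat striatal synaptic membranes, 20-30 μg protein. Medium: Tris-HCl pH 7.4, 100 mM NaCl, 0.5 mM ATP, 50 μM GTP, IBMX, [α-32P]ATP, with 0.1 μM SCH 23390 present to block D-1. Incubation 20 min at 25 °C, followed by double-column cAMP isolation. Activity is given as % of basal, quadruplicates, three experiments.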

Assay [7] has the same target. Description: The percentage inhibition of adenylate cyclase activity of compound was measured on dopamine receptor D2 of Rat Striatum at 0.1 micro M. As to conditions: values are per cent of control. In outline:
as §2

The target in another assay is D(2) dopamine receptor (Rattus norvegicus, UniProt P61169). Nature of the assay: Inhibitory activity against [3H]spiperone in Rat Striatal membrane. It counts as cell membranes.
Sequence of D(2) dopamine receptor (P61169 whole entry): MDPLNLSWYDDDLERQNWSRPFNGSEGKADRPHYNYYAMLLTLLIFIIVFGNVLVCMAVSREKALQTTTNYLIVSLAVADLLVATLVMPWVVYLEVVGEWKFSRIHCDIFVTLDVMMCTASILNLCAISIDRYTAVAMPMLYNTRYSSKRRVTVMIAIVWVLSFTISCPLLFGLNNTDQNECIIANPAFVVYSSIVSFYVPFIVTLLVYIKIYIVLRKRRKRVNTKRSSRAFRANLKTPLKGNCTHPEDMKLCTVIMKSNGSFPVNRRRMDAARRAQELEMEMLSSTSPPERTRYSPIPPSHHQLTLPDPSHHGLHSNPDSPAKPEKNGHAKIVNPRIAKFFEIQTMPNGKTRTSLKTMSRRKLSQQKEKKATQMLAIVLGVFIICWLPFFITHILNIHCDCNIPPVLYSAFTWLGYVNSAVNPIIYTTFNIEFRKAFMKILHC
The target of assay [8] is D(2) dopamine receptor (Rattus norvegicus) (UniProt P61169). Nature of the assay: The percentage inhibition of adenylate cyclase activity of compound was measured on dopamine receptor D2 of Rat Striatum at 10 micro M. The note with it: values are per cent of control. The procedure, abridged:
as §2

Assay [9] shares this target. Description: The percentage inhibition of adenylate cyclase activity of compound was measured on dopamine receptor D2 of Rat Striatum at 1 micro M. The note with it: values are per cent of control. In outline:
as §2

Assay [10] concerns the target D(1A) dopamine receptor (Rattus norvegicus) (UniProt P18901). Description: The percentage stimulation of adenylate cyclase activity of compound was measured on dopamine receptor D1 of Rat Striatum at 0.01 uM. Type of assay: functional.
Assay [11] addresses T1, D(1A) dopamine receptor. The assay is described as §1. Type of assay: cell membranes. The procedure, abridged:
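Competition binding on rat striatal membranes. The D-1 site was labelled with [3H]SCH 23390 and the D-2 site with [3H]spiperone. IC50 is the concentration giving half-maximal inhibition of binding, reported as mean ± SEM.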
This is another data set of the same source.

In assay [12] the target is D(1A) dopamine receptor (Rattus norvegicus) (UniProt P18901). Nature of the assay: The percentage stimulation of adenylate cyclase activity of compound was measured on dopamine receptor D1 of Rat Striatum at 0.1uM. It counts as functional.
Sequence of D(1A) dopamine receptor (Rattus norvegicus) (P18901 whole entry): as the sequence (P18901 whole entry) above

Sequence of D(2) dopamine receptor (Rattus norvegicus) (P61169 whole entry): as the sequence (P61169 whole entry) above

One may read the IC50 as the concentration that inhibits the measured activity by half. For `Br.NCCc1ccc(Cl)c(O)c1`, in [1], the Ratio was found to be 0.96. The residual activity in assay [2] came to 95%; in assay [5], 105%; in assay [6] it was 101%; in [7], 90%; in [8], 84%; in assay [9], 87%. Also, the IC50 at D(1A) dopamine receptor [3] is 25.3 µM; against D(2) dopamine receptor, 26.3 µM. Also, the stimulation in assay [4] was found to be 98%.
Regarding `CCCN(CCc1ccccc1)CCc1ccc(Cl)c(O)c1`, in assay [1], the Ratio turned out to be 17.6. The residual activity was 118% in assay [2]; 128% in assay [5]; 93% in assay [6]; 86% in [7]; 76% in assay [8]; 78% in [9]. Moreover, the IC50 on D(1A) dopamine receptor [3] came out at 24.4 µM; against D(2) dopamine receptor, 1.39 µM. In addition, the stimulation worked out at 113% in assay [4] and 104% in assay [10].
`NCCc1ccc(O)c(O)c1`: the residual activity was determined as 110% in [2]; 95% in assay [6]; 92% in [7]; 83% in [8]; 87% in assay [9]. For the same molecule, the stimulation stood at 113% in assay [4] and 104% in assay [10].
With `CCCN(CCc1ccccc1)CCc1cccc(O)c1`, the Ratio in assay [1] was 124. The half-maximal inhibitory concentration (IC50) against D(1A) dopamine receptor [3] turned out to be 92.8 µM; on D(2) dopamine receptor it was 0.75 µM. Also, the residual activity in assay [7] was found to be 95%; in [8], 84%; in assay [9], 86%.
On to `CCCN(CCc1ccc(O)cc1)CCc1ccc(Cl)c(O)c1`, for which the Ratio in assay [1] came out at 20.1. In addition, the residual activity amounted to 136% in assay [2]; 130% in assay [4] (values are per cent of control); 136% in [5]; 92% in [6]; 81% in assay [7]; 126% in assay [10] (values are per cent of control). The residual activity in [8] and in assay [9] was 74% in each case. For the same molecule, the results for the IC50 against D(2) dopamine receptor and against D(1A) dopamine receptor [11] were 0.9 µM and 18.1 µM, respectively.
As to `CCCN(CCc1cccc(O)c1)CCc1ccc(Cl)c(O)c1`, the Ratio in assay [1] was 15.3. The residual activity is 125% in assay [2]; 128% in assay [5]; 94% in [6]; 91% in assay [7]; 81% in assay [8]; 83% in assay [9]. Also, the IC50 on D(1A) dopamine receptor [3] was 11.2 µM; on D(2) dopamine receptor, 0.73 µM. The figures for the stimulation in assay [4] and in assay [10] were 116% and 103%, respectively.
With `Br.CCCN(CCC)CCc1ccc(Cl)c(O)c1`, the Ratio in assay [1] came to 3.93. Also, the residual activity stood at 105% in [2]; 115% in [5]; 96% in [6]; 88% in assay [7]; 86% in [8]; 90% in assay [9]. Further, the IC50 at D(1A) dopamine receptor [3] was 50.7 µM; against D(2) dopamine receptor, 12.9 µM. In assay [4], the stimulation worked out at 101%.
For `Br.CCCN(CCCc1ccc(O)cc1)CCc1ccc(Cl)c(O)c1`, the Ratio in assay [1] amounted to 19.9. In addition, the residual activity in assay [2] was determined as 100%; in [5] it was 110%; in assay [6], 96.4%; in [7] it was 86%; in [9], 82%. Moreover, the IC50 on D(1A) dopamine receptor [3] was 16.9 µM; on D(2) dopamine receptor, 0.85 µM. The stimulation in assay [12] is 101%.
